According to ChEMBL document CHEMBL4699407, “Isoquinoline thiosemicarbazone displays potent anticancer activity with in vivo efficacy against aggressive leukemias” (RSC Med Chem, 2020):
Activity calls are given as the source filed them. The calls are words filed in the database; no cut-off is given here.

Legend:
[1] = tested on: MIA PaCa-2; test: Induction of apoptosis in human MIA PaCa-2 cells assessed as increase in late apoptotic cells at 25 nM in presence of Cu2+ incubated for 72 hrs by annexin V and propidium iodide staining based flow cytometry analysis relative to control; assay type: functional
How it was run: (§1)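 Cells given 25 nM compound with or without 20 μM Cu(II) and/or the ATR inhibitor VE-822 at 250 nM for 72 h. Stained with annexin V-FITC and propidium iodide, then analysed on a five-laser flow cytometer to score viable, early apoptotic, late apoptotic and necrotic fractions against vehicle.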

[2] = tested on: MIA PaCa-2; test: Induction of DNA damage in human MIA PaCa-2 cells assessed as decrease in dGTP level at 25 nM in presence of Cu2+ incubated for 48 hrs by LC-MS/MS analysis; assay type: functional, cell-based
How it was run: (§2)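 Cells in DMEM or RPMI with 10% FBS, 37 °C, 5% CO2. Treated with 25 nM compound plus 20 μM Cu(II) for 48 h. Nucleotide pools quantified by LC-MS/MS with multiple reaction monitoring. Cells were in glucose-free DMEM with 10% dialyzed FBS and 11 mM [U-13C6]glucose for 48 h, and glucose-labeled pools were compared. Mean ± SD, n = 3, two-way ANOVA with Bonferroni correction.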

[3] = tested on: MIA PaCa-2; test: Induction of apoptosis in human MIA PaCa-2 cells assessed as increase in early apoptotic cells at 25 nM in presence of Cu2+ and ATRi incubated for 72 hrs by annexin V and propidium iodide staining based flow cytometry analysis relative to control; assay type: functional; how it was run: as §1
[4] = Cytotoxicity against human HPDE cells assessed as reduction in cell viability in presence of Cu2+ incubated for 72 hrs by cell titer-glo luminescent cell viability assay; assay type: cell-based
How it was run: (§3)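 Cells were grown in DMEM or RPMI with 10% FBS, without antibiotics, at 37 °C, 20% O2, 5% CO2. Adherent lines were seeded at 500 cells/well. Serially diluted compound was given with 20 μM Cu(II) (CuCl2) for 72 h; leukemia models received pre-formed 1:1 copper complex. ATP was read by CellTiter-Glo luminescence. IC50 is relative to DMSO-treated cells.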

[5] = tested on: 143B; test: Cytotoxicity against human 143-BTK Rho0 cells assessed as reduction in cell viability at 25 to 100 nM incubated for 48 hrs by trypan blue assay; assay type: functional, cell-based; conditions: dose nM 25-100, time 48.0 hrs
How it was run: (§4)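 143 BTK parental (WT) and ρ0 cells were exposed to the indicated compound concentrations plus 20 μM Cu(II) for 48 h. Viable cells were counted by trypan blue staining on a Vi-Cell counter. Mean ± SD, n = 2, Student t-test.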

[6] = tested on: MIA PaCa-2; test: Induction of DNA damage in human MIA PaCa-2 cells assessed as decrease in GTP level at 25 nM in presence of Cu2+ incubated for 48 hrs by LC-MS/MS analysis; assay type: functional, cell-based
How it was run: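 MIAPACA2 cells were given 25 nM compound plus 20 μM Cu(II) for 48 h in glucose-free DMEM with 10% dialyzed FBS and 11 mM [U-13C6]glucose. Nucleotide pools were quantified by LC-MS/MS with multiple reaction monitoring. Mean ± SD, n = 3, two-way ANOVA with Bonferroni correction.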

[7] = tested on: MIA PaCa-2; test: Induction of apoptosis in human MIA PaCa-2 cells assessed as increase in caspase 3 cleavage at 10 nM in presence of Cu2+ incubated for 48 hrs by immunoblot assay; assay type: functional, cell-based
How it was run: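 Treated with 10 nM compound plus 20 μM Cu(II). Lysed in RIPA buffer with protease and phosphatase inhibitors, then sonicated and centrifuged at 20 000g, 4 °C. Protein measured by micro BCA, and equal amounts run on bis-tris gels. Primary antibodies in 5% BSA/TBST; HRP-linked anti-rabbit or anti-mouse secondaries at 1:2500. Chemiluminescent detection on film; representative blot.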

[8] = tested on: 143B; test: Cytotoxicity against human 143-BTK cells assessed as reduction in cell viability at 25 to 100 nM incubated for 48 hrs by trypan blue assay; assay type: functional, cell-based; conditions: dose nM 25-100, time 48.0 hrs; how it was run: as §4
[9] = tested on: MIA PaCa-2; test: Cytotoxicity against human MIA PaCa2 cells assessed as reduction in cell viability 72 hrs by cell titer-glo luminescent cell viability assay; assay type: functional
How it was run: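 MIAPACA2 cells in conventional medium without copper supplement got serially diluted compound for 72 h. ATP content was read by CellTiter-Glo, and IC90 (90% proliferation inhibition vs DMSO control) was calculated.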

[10] = Cytotoxicity against human A13A cells assessed as reduction in cell viability in presence of Cu2+ incubated for 72 hrs by cell titer-glo luminescent cell viability assay; assay type: functional, cell-based; how it was run: as §3
[11] = tested on: MIA PaCa-2; test: Induction of apoptosis in human MIA PaCa-2 cells assessed as increase in late apoptotic cells at 25 nM incubated for 72 hrs by annexin V and propidium iodide staining based flow cytometry analysis relative to control; assay type: functional; how it was run: as §1
[12] = tested on: MIA PaCa-2; test: Anti-OXPHOS activity in human MIA PaCa-2 cells assessed as reduction in oxygen consumption rate at 25 nM in presence of Cu2+ incubated for 24 hrs by […]; assay type: functional, cell-based; conditions: Mitochondria
How it was run: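 Cellular Mito Stress Test: cells treated 24 h with 25 nM compound plus 20 μM Cu(II), then incubated in unbuffered DMEM with 25 mM glucose, 1 mM pyruvate and 2 mM glutamine. OCR was read on an XF24 analyzer and normalized per μg protein. It was read at baseline and after serial 1 μM oligomycin, 0.75 μM FCCP, and 1 μM rotenone plus myxothiazol.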

[13] = tested on: MIA PaCa-2; test: Induction of DNA damage in human MIA PaCa-2 cells assessed as decrease in dCTP level at 25 nM in presence of Cu2+ incubated for 48 hrs by LC-MS/MS analysis; assay type: functional, cell-based; how it was run: as §2
[14] = tested on: NCI-H1963; test: Cytotoxicity against human NCI-H1963 cells assessed as reduction in cell viability in presence of Cu2+ incubated for 72 hrs by cell titer-glo luminescent cell viability assay; assay type: functional, cell-based; conditions: NCI-H1963, 72 h; how it was run: as §3
[15] = tested on: YAPC; test: Cytotoxicity against human YAPC cells assessed as reduction in cell viability in presence of Cu2+ incubated for 72 hrs by cell titer-glo luminescent cell viability assay; assay type: functional, cell-based; how it was run: as §3
[16] = tested on: MIA PaCa-2; test: Induction of apoptosis in human MIA PaCa-2 cells assessed as increase in early apoptotic cells at 25 nM in presence of ATRi incubated for 72 hrs by annexin V and propidium iodide staining based flow cytometry analysis relative to control; assay type: functional; how it was run: as §1
[17] = tested on: MOLT-4; test: Cytotoxicity against human MOLT-4 cells assessed as reduction in cell viability in presence of Cu2+ incubated for 72 hrs by cell titer-glo luminescent cell viability assay; assay type: functional, cell-based; conditions: MOLT-4, 72 h; how it was run: as §3
[18] = tested on: Panc203; test: Cytotoxicity against human Panc203 cells assessed as reduction in cell viability in presence of Cu2+ incubated for 72 hrs by cell titer-glo luminescent cell viability assay; assay type: functional, cell-based; conditions: Panc203, 72 h; how it was run: as §3
[19] = tested on: MIA PaCa-2; test: Induction of apoptosis in human MIA PaCa-2 cells assessed as reduction in viable cells at 25 nM in presence of Cu2+ and ATRi incubated for 72 hrs by annexin V and propidium iodide staining based flow cytometry analysis relative to control; assay type: functional; how it was run: as §1
[20] = tested on: MIA PaCa-2; test: Induction of DNA damage in human MIA PaCa-2 cells assessed as decrease in dATP level at 25 nM in presence of Cu2+ incubated for 48 hrs by LC-MS/MS analysis; assay type: functional, cell-based; how it was run: as §2
[21] = tested on: MIA PaCa-2; test: Induction of DNA damage in human MIA PaCa-2 cells assessed as decrease in UTP level at 25 nM in presence of Cu2+ incubated for 48 hrs by LC-MS/MS analysis; assay type: functional, cell-based; how it was run: as §2

CN(C)C(=S)NN=Cc1nccc2cc(F)ccc12
Activity [1]: 3.68%
Activity [2]: Active
Activity [3]: 24.8%
Activity [4]: Non-Toxic
Activity [5]: inactive
Activity [6]: inactive
Activity [7]: Active
Activity [8]: Active
IC90 [9]: 111 nM
IC50 [10]: 1 nM
Activity [11]: 0.79%
Activity [12]: Active
Activity [13]: inactive
IC50 [14]: 1 nM
IC50 [15]: 1 nM
Activity [16]: 9.11%
IC50 [17]: 1 nM
IC50 [18]: 1 nM
Activity [19]: 27.8%
Activity [20]: inactive
Activity [21]: inactive
